Measured values: ChEMBL document CHEMBL5046217, “Discovery of New Imidazo[2,1-b]thiazole Derivatives as Potent Pan-RAF Inhibitors with Promising In Vitro and In Vivo Anti-melanoma Activity” (J Med Chem, 2021)

Tests used:
[1] = target: Serine/threonine-protein kinase B-raf (Homo sapiens, UniProt P15056); assay: Inhibition of human wild type BRAF using myelin basic protein as substrate in presence of [gamma-33P]ATP incubated for 40 mins by scintillation counting method
Procedure, shortened: (§1)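 Radiometric kinase assay run at Reaction Biology. Kinase (5−10 mU) in 25 mM Tris pH 7.5, 0.02 mM EGTA, 10 mM magnesium acetate with 0.66 mg/mL myelin basic protein and [γ-33P]ATP at 1 μM ATP. Reaction started with Mg-ATP and run 40 min at room temperature, then stopped with 3% phosphoric acid. Spotted on P30 filtermat, washed, scintillation counted.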

[2] = target: Serine/threonine-protein kinase B-raf (Homo sapiens, UniProt P15056, V600E); assay: Inhibition of human BRAF V600E mutant using myelin basic protein as substrate in presence of [gamma-33P]ATP incubated for 40 mins by scintillation counting method; procedure, shortened: as §1
[3] = target: RAF proto-oncogene serine/threonine-protein kinase (Homo sapiens, UniProt P04049); assay: Inhibition of human wild type CRAF using myelin basic protein as substrate in presence of [gamma-33P]ATP incubated for 40 mins by scintillation counting method
[4] = test system: Panel colon (Carcinoma cell lines); assay: cells; conditions: Homo sapiens, 48 h, read-out: INH
[5] = target: Tyrosine-protein kinase ABL1 (Homo sapiens, UniProt P00519); assay: Inhibition of ABL1 (unknown origin) incubated for 1 hr by qPCR analysis
[6] = target: Serine/threonine-protein kinase/endoribonuclease IRE1 (Homo sapiens, UniProt O75460); assay: Inhibition of ERN1 (unknown origin) incubated for 1 hr by qPCR analysis
Procedure, shortened: (§2)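 Competition binding assay. Kinases were either T7-phage-tagged (grown in an E. coli BL21-derived host) or expressed in HEK-293 cells and DNA-tagged. […] Bound kinase was eluted with non-biotinylated ligand and quantified by qPCR.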

[7] = target: T1, Receptor-type tyrosine-protein kinase FLT3 (Homo sapiens, UniProt P36888); assay: Inhibition of FLT3 (unknown origin) incubated for 1 hr by qPCR analysis; procedure, shortened: as §2
T1 sequence (P36888 whole entry): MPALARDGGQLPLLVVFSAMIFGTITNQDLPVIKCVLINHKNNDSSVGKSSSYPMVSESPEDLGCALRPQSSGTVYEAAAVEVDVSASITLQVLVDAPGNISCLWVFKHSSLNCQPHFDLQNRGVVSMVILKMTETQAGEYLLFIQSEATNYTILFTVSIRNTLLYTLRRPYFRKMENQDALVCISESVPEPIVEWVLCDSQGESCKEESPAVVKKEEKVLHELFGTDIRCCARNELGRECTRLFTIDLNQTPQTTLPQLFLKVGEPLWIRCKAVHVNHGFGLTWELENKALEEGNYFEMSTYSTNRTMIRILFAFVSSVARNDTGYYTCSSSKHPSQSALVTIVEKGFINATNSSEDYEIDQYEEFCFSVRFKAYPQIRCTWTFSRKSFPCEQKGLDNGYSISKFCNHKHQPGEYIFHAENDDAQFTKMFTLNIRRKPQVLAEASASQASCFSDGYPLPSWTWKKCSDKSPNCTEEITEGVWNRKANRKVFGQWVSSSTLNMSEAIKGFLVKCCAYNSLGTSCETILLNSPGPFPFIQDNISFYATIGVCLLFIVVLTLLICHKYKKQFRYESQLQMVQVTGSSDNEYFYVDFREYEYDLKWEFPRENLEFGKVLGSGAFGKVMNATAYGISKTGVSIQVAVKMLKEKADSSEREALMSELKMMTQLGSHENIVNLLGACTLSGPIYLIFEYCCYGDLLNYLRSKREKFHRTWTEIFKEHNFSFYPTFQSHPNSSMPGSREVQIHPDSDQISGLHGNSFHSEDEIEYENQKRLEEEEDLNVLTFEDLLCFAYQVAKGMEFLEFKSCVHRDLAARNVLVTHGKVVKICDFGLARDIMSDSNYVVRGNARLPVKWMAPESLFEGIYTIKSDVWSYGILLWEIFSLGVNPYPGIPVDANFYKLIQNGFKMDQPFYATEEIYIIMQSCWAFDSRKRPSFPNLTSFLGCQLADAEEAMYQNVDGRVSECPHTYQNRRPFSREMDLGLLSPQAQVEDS

[8] = target: Homeodomain-interacting protein kinase 1 (Homo sapiens, UniProt Q86Z02); assay: Inhibition of HIPK1 (unknown origin) incubated for 1 hr by qPCR analysis; procedure, shortened: as §2
[9] = target: Mitogen-activated protein kinase 8 (Homo sapiens, UniProt P45983); assay: Inhibition of MAPK8 (unknown origin) incubated for 1 hr by qPCR analysis; procedure, shortened: as §2
[10] = target: Mitogen-activated protein kinase 11 (Homo sapiens, UniProt Q15759); assay: Inhibition of MAPK11 (unknown origin) incubated for 1 hr by qPCR analysis; procedure, shortened: as §2
[11] = target: Mitogen-activated protein kinase 14 (Homo sapiens, UniProt Q16539); assay: Inhibition of MAPK14 (unknown origin) incubated for 1 hr by qPCR analysis; procedure, shortened: as §2
[12] = target: Mitogen-activated protein kinase kinase kinase 20 (Homo sapiens, UniProt Q9NYL2); assay: Inhibition of ZAK (unknown origin) incubated for 1 hr by qPCR analysis; procedure, shortened: as §2
[13] = target: Fibroblast growth factor receptor 1 (Homo sapiens, UniProt P11362); assay: Inhibition of FGFR1 (unknown origin) incubated for 1 hr by qPCR analysis
[14] = Cytotoxicity against human L132 cells assessed as cell growth inhibition incubated for 48 hrs by MTT assay; format: toxicity, cell-based
[15] = Cytotoxicity against human BJ cells assessed as cell growth inhibition incubated for 48 hrs by MTT assay; format: toxicity, cell-based
Procedure, shortened: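 BJ1 normal skin fibroblasts were seeded at 10 × 10³ cells/well with compound in triplicate wells and grown in DMEM-F12 at 37 °C, 5% CO₂, across an eight-point dilution series. Growth inhibition was calculated as (1 − T/C) × 100, and IC50 was taken from the dose–response curve.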

[16] = test system: Panel leukemia (Carcinoma cell lines); assay: Antiproliferative activity against human Panel leukemia (Carcinoma cell lines) assessed as cell growth inhibition measured after 48 hrs by SRB assay
[17] = test system: NSCLC; assay: Antiproliferative activity against human NSCLC cell line assessed as cell growth inhibition measured after 48 hrs by SRB assay
[18] = test system: Panel colon (Carcinoma cell lines); assay: Antiproliferative activity against human Panel colon (Carcinoma cell lines) assessed as cell growth inhibition measured after 48 hrs by SRB assay
[19] = test system: Panel CNS (Carcinoma cell lines); assay: Antiproliferative activity against human Panel CNS (Carcinoma cell lines) assessed as cell growth inhibition measured after 48 hrs by SRB assay
[20] = test system: Panel melanoma (Carcinoma cell lines); assay: Antiproliferative activity against human Panel melanoma (Carcinoma cell lines) assessed as cell growth inhibition measured after 48 hrs by SRB assay
[21] = test system: Panel ovarian (Carcinoma cell lines); assay: Antiproliferative activity against human Panel ovarian (Carcinoma cell lines) assessed as cell growth inhibition measured after 48 hrs by SRB assay
[22] = test system: Panel renal (Carcinoma cell lines); assay: Antiproliferative activity against human Panel renal (Carcinoma cell lines) assessed as cell growth inhibition measured after 48 hrs by SRB assay
[23] = test system: Panel prostate (Carcinoma cell lines); assay: Antiproliferative activity against human Panel prostate (Carcinoma cell lines) assessed as cell growth inhibition measured after 48 hrs by SRB assay
[24] = test system: Panel breast (Carcinoma cell lines); assay: Antiproliferative activity against human Panel breast (Carcinoma cell lines) assessed as cell growth inhibition measured after 48 hrs by SRB assay
[25] = test system: LOX IMVI; assay: Antiproliferative activity against human LOX IMVI cells assessed as cell growth inhibition measured after 48 hrs by SRB assay
[26] = test system: Malme-3M; assay: Antiproliferative activity against human Malme-3M cells assessed as cell growth inhibition measured after 48 hrs by SRB assay
[27] = test system: M14; assay: Antiproliferative activity against human M14 cells assessed as cell growth inhibition measured after 48 hrs by SRB assay; conditions: M14, 48 h
[28] = test system: MDA-MB-435; assay: Antiproliferative activity against human MDA-MB-435 cells assessed as cell growth inhibition measured after 48 hrs by SRB assay; conditions: MDA-MB-435, 48 h
[29] = test system: SK-MEL-2; assay: Antiproliferative activity against human SK-MEL-2 cells assessed as cell growth inhibition measured after 48 hrs by SRB assay; conditions: SK-MEL-2, 48 h
[30] = test system: SK-MEL-28; assay: Antiproliferative activity against human SK-MEL-28 cells assessed as cell growth inhibition measured after 48 hrs by SRB assay; conditions: SK-MEL-28, 48 h
[31] = test system: SK-MEL-5; assay: Antiproliferative activity against human SK-MEL-5 cells assessed as cell growth inhibition measured after 48 hrs by SRB assay; conditions: SK-MEL-5, 48 h
[32] = test system: UACC-257; assay: Antiproliferative activity against human UACC-257 cells assessed as cell growth inhibition measured after 48 hrs by SRB assay; conditions: UACC-257, 48 h
[33] = test system: UACC-62; assay: Antiproliferative activity against human UACC-62 cells assessed as cell growth inhibition measured after 48 hrs by SRB assay; conditions: UACC-62, 48 h
[34] = test system: LOX IMVI; assay: Antiproliferative activity against human LOX IMVI cells assessed as total growth inhibition measured after 48 hrs by SRB assay
[35] = test system: Malme-3M; assay: Antiproliferative activity against human Malme-3M cells assessed as total growth inhibition measured after 48 hrs by SRB assay
[36] = test system: M14; assay: Antiproliferative activity against human M14 cells assessed as total growth inhibition measured after 48 hrs by SRB assay; conditions: M14, 48 h
[37] = test system: MDA-MB-435; assay: Antiproliferative activity against human MDA-MB-435 cells assessed as total growth inhibition measured after 48 hrs by SRB assay; conditions: MDA-MB-435, 48 h
[38] = test system: SK-MEL-2; assay: Antiproliferative activity against human SK-MEL-2 cells assessed as total growth inhibition measured after 48 hrs by SRB assay; conditions: SK-MEL-2, 48 h
[39] = test system: SK-MEL-28; assay: Antiproliferative activity against human SK-MEL-28 cells assessed as total growth inhibition measured after 48 hrs by SRB assay; conditions: SK-MEL-28, 48 h
[40] = test system: SK-MEL-5; assay: Antiproliferative activity against human SK-MEL-5 cells assessed as total growth inhibition measured after 48 hrs by SRB assay; conditions: SK-MEL-5, 48 h
[41] = test system: UACC-257; assay: Antiproliferative activity against human UACC-257 cells assessed as total growth inhibition measured after 48 hrs by SRB assay; conditions: UACC-257, 48 h
[42] = test system: UACC-62; assay: Antiproliferative activity against human UACC-62 cells assessed as total growth inhibition measured after 48 hrs by SRB assay; conditions: UACC-62, 48 h
[43] = test system: Panel melanoma (Carcinoma cell lines); assay: cells; conditions: Homo sapiens, 48 h, read-out: INH
[44] = in vitro; conditions: human, BJ cells and Malme-3M cells

Serine/threonine-protein kinase B-raf (Homo sapiens, UniProt P15056, V600E), sequence (P15056 2-766 V600E limits assumed): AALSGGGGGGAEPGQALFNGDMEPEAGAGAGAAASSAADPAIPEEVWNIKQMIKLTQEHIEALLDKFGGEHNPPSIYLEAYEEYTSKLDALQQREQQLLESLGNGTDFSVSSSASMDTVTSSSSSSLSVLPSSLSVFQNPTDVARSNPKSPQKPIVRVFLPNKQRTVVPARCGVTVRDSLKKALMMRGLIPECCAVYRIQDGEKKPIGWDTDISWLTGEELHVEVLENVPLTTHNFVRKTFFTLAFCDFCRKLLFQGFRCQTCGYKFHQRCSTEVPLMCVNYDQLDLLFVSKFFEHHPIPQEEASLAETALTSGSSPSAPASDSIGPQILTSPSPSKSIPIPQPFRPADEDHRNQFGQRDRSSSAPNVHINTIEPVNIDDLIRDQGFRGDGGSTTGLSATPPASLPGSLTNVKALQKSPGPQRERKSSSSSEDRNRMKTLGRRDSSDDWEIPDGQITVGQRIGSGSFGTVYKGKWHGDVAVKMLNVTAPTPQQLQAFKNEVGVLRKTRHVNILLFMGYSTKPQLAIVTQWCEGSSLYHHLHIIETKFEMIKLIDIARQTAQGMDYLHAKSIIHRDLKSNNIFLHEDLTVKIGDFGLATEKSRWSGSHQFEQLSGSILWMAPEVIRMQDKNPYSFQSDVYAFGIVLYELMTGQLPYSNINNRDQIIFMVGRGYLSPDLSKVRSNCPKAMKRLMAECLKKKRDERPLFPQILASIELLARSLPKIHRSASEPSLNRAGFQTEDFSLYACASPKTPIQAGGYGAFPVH
RAF proto-oncogene serine/threonine-protein kinase, sequence (P04049 whole entry): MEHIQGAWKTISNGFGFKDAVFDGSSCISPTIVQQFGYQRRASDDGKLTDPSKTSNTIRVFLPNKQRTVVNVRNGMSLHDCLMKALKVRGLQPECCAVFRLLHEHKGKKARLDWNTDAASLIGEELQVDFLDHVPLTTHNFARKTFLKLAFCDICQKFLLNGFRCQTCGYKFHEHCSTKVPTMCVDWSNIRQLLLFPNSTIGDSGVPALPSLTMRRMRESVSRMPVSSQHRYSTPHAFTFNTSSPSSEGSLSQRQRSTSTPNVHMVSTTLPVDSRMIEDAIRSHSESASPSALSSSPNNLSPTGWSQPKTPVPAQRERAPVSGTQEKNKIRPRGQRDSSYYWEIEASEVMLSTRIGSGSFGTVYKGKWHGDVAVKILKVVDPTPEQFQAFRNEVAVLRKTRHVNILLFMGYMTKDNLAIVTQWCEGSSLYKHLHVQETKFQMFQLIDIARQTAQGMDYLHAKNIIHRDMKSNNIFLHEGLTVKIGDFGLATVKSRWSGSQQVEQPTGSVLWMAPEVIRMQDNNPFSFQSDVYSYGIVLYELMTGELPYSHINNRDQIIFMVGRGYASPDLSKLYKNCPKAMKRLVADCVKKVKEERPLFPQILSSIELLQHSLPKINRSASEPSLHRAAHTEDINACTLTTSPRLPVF
Mitogen-activated protein kinase 14, sequence (Q16539 whole entry): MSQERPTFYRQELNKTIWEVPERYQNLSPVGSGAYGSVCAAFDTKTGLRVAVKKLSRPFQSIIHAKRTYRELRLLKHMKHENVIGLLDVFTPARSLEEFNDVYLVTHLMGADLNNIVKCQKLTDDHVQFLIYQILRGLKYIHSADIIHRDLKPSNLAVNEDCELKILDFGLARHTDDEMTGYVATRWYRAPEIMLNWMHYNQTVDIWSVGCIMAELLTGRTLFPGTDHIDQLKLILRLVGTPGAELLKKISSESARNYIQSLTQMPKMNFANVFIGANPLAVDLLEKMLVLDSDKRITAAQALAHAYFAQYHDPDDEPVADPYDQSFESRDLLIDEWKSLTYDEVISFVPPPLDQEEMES
Homeodomain-interacting protein kinase 1, sequence (Q86Z02 whole entry): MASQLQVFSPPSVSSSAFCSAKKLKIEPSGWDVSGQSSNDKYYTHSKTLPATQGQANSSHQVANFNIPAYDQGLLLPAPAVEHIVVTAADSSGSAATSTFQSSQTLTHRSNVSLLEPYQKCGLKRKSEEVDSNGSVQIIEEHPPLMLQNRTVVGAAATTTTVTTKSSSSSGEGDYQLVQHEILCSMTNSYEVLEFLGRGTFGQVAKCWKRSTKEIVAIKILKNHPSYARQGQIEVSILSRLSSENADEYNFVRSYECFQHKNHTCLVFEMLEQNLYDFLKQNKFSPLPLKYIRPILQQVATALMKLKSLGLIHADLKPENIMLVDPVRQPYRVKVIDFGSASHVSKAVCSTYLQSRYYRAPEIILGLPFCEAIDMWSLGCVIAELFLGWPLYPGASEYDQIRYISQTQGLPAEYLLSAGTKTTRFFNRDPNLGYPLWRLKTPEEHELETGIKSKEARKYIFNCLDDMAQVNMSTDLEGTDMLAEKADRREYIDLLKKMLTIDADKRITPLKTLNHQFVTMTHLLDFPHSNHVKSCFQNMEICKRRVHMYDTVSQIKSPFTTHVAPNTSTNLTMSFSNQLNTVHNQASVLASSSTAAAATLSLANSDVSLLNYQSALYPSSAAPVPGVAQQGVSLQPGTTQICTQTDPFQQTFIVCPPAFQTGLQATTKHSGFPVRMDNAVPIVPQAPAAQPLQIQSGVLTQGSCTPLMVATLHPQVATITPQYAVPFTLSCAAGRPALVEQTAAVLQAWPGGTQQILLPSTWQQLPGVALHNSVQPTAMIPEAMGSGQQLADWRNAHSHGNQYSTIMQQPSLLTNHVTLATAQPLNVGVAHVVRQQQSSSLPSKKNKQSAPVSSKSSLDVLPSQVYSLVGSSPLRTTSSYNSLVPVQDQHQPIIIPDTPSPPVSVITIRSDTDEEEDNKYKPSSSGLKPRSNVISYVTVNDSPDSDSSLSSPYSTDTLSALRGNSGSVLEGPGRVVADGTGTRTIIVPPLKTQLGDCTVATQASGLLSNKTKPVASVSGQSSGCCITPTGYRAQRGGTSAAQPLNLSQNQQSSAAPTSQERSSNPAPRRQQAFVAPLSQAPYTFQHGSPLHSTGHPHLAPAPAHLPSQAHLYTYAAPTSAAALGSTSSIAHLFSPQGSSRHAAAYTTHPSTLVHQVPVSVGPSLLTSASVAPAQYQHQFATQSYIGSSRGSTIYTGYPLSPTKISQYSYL
Mitogen-activated protein kinase 8, sequence (P45983 whole entry): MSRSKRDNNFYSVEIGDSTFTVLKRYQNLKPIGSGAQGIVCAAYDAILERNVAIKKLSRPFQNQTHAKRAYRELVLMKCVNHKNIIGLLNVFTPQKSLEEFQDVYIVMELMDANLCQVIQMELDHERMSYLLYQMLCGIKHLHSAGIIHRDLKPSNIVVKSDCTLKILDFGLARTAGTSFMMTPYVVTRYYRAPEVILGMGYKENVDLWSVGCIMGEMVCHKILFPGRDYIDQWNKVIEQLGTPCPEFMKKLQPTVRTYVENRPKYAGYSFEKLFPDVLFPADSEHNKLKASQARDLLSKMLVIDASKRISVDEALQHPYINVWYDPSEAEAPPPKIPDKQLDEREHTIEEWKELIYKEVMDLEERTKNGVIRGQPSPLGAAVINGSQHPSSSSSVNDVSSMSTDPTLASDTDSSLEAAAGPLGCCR
Serine/threonine-protein kinase/endoribonuclease IRE1, sequence (O75460 whole entry): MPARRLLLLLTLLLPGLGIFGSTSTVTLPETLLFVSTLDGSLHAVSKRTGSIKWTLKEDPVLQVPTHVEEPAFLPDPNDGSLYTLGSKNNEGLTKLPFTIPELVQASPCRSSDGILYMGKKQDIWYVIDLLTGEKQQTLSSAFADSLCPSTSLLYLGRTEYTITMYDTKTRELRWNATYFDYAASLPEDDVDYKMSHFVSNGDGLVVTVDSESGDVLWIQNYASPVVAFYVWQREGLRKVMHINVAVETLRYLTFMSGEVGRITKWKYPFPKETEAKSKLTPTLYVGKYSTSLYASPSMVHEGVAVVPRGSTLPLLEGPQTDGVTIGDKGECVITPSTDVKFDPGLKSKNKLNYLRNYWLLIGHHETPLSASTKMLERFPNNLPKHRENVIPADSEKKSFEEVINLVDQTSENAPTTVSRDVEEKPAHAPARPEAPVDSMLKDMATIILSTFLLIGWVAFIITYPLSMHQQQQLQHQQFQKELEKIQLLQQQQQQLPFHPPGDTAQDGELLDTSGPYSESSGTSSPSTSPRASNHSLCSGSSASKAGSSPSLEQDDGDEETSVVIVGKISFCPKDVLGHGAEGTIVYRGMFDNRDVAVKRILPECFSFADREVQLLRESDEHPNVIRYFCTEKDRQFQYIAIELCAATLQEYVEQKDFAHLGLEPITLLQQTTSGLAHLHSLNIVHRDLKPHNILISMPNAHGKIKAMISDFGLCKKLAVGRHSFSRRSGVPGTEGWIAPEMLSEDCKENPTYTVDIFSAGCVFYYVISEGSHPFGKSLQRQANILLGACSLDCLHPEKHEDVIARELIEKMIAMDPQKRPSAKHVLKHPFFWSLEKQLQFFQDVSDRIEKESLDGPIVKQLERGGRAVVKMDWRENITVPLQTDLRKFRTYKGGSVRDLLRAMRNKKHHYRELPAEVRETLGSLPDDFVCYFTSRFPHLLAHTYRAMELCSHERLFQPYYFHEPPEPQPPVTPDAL
Mitogen-activated protein kinase 11, sequence (Q15759 whole entry): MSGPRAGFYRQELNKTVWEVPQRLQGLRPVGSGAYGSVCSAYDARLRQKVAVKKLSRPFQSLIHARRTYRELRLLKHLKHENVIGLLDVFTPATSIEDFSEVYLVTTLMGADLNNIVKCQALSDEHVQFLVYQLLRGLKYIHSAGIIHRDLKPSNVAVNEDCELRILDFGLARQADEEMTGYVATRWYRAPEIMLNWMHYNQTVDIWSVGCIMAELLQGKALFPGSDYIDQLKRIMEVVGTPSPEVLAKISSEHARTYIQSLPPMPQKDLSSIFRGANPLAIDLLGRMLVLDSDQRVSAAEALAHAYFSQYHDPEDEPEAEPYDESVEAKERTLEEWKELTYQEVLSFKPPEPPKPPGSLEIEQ

SMILES: COc1cccc(-c2nc3sccn3c2-c2ccnc(NCCNS(=O)(=O)c3ccc4ccccc4c3)n2)c1
- IC50 [1]: 0.921 µM
- IC50 [2]: 0.169 µM
- IC50 [3]: 0.19 µM
- inhibition at 10 µM [4]: 83.1%

SMILES: O=S(=O)(NCCNc1nccc(-c2c(-c3cccc(O)c3)nc3sccn23)n1)c1ccc(F)cc1
- IC50 [1]: 0.0027 µM
- IC50 [3]: 0.006 µM
- IC50 [5]: 10.4 µM
- IC50 [6]: 9.54 µM
- IC50 [7]: 1.99 µM
- IC50 [8]: 5.13 µM
- IC50 [9]: 1.35 µM
- IC50 [10]: 1.21 µM
- IC50 [11]: 2.01 µM
- IC50 [12]: 7.58 µM

SMILES: COc1cccc(-c2nc3sccn3c2-c2ccnc(NCCNS(=O)(=O)c3ccc(C(F)(F)F)cc3)n2)c1
- IC50 [3]: 0.142 µM
- IC50 [6]: > 20 µM
- IC50 [13]: 15.6 µM
- IC50 [7]: 2.17 µM
- IC50 [8]: 4.58 µM
- IC50 [9]: 0.42 µM
- IC50 [10]: 0.12 µM
- IC50 [11]: 0.098 µM
- IC50 [12]: 8.11 µM

SMILES: COc1cccc(-c2nc3sccn3c2-c2ccnc(NCCCNS(=O)(=O)c3cccc(F)c3)n2)c1
- IC50 [1]: 0.526 µM
- IC50 [2]: 0.102 µM
- IC50 [3]: 0.111 µM
- IC50 [6]: 15.6 µM
- IC50 [13]: 11.8 µM
- IC50 [7]: 2.98 µM
- IC50 [8]: 3.84 µM
- IC50 [9]: 0.36 µM
- IC50 [10]: 0.095 µM
- IC50 [11]: 0.088 µM
- IC50 [12]: 11.3 µM

SMILES: COc1ccc(-c2nc3sccn3c2-c2ccnc(NCCNS(=O)(=O)c3ccc(C)cc3)n2)cc1
- IC50 [1]: 19.3 µM
- IC50 [2]: 26.6 µM
- IC50 [3]: 21.3 µM
- IC50 at 48 h [14]: 466 µM
- IC50 at 48 h [15]: 126 µM

SMILES: CN1CCCN(CCNc2nccc(-c3c(-c4cccc(O)c4)nc4sccn34)n2)S1(=O)=O
- IC50 [1]: 0.00633 µM
- IC50 [2]: 0.00377 µM
- IC50 [3]: 0.00196 µM
- IC50 [16]: 11.9 µM
- IC50 [17]: 13.6 µM
- IC50 [18]: 8.08 µM
- IC50 [19]: 16.4 µM
- IC50 [20]: 1.79 µM
- IC50 [21]: 12.1 µM
- IC50 [22]: 5.98 µM
- IC50 [23]: 11.6 µM
- IC50 [24]: 11.9 µM
- IC50 [25]: 4.36 µM
- IC50 [26]: 0.036 µM
- IC50 [27]: 0.174 µM
- IC50 [28]: 0.49 µM
- IC50 [29]: 2.26 µM
- IC50 [30]: 0.24 µM
- IC50 [31]: 0.348 µM
- IC50 [32]: 8.21 µM
- IC50 [33]: 0.058 µM
- TGI [34]: 28.2 µM
- TGI [35]: 0.408 µM
- TGI [36]: 12.9 µM
- TGI [37]: 51.6 µM
- TGI [38]: 7.36 µM
- TGI [39]: 52 µM
- TGI [40]: 10.3 µM
- TGI [41]: > 100 µM
- TGI [42]: 3.14 µM
- IC50 at 48 h [14]: 93.6 µM
- IC50 at 48 h [15]: 75.6 µM
- inhibition at 10 µM [43]: 84.8%
- selectivity ratio [44]: 2100
